# Results gathered from unrelated publications.
# Lines come from different studies, so protocols differ.
SMILES,tested on,test,system,setting,quantity,value
CCOc1ccc2c(C)c(CC)c(=O)oc2c1C,MDA-MB-231,"cell growth or viability, MTT",,250 µg/mL,viability,32.3%
C[C@@H]1[C@H](O)[C@@H](C)/C=C/C=C/C=C/C=C/C=C/C=C/C=C/[C@H](O[C@@H]2O[C@H](C)[C@@H](O)[C@H](N)[C@@H]2O)C[C@@H]2O[C@](O)(C[C@@H](O)C[C@@H](O)[C@H](O)CC[C@@H](O)C[C@@H](O)CC(=O)O[C@H]1C)C[C@H](O)[C@H]2C(=O)O,Lodderomyces parapsilosis,"microbial growth, broth dilution",ATCC22019,24 h,MIC,2 µg/mL
C[C@H](NC(=O)CO/N=c1\cc2n(-c3ccc(Cl)cc3)c3ccccc3nc-2cc1Nc1ccc(Cl)cc1)C(=O)OC(C)(C)C,Neisseria gonorrhoeae,microbial growth,ATCC49226,,MIC,3.75 µM
O=C1C(Br)=C(Br)C(=O)c2ccccc21,Lodderomyces parapsilosis,"microbial growth, broth dilution",ATCC22019,24 h,MIC,< 1.56 µg/mL
CO/N=c1\cc2n(-c3ccc(Cl)cc3)c3ccccc3nc-2cc1Nc1ccc(Cl)cc1,Neisseria gonorrhoeae,microbial growth,ATCC49226,,MIC,0.94 µM
CC(C)C[C@@H]1NC(=O)[C@@H](N(C)C(=O)[C@H](CC2CCC2)NC(=O)[C@@H]2C[C@@H](F)CN2C(=O)C2(C(F)(F)F)CC(F)(F)C2)CCCCNC(=O)C2(CC2)NC(=O)[C@H](Cc2cc(Cl)ccc2Cl)N(C)C1=O,NCI-H526,"cell growth or viability, MTT",,5 days,GI50,240 nM
CC(C)/N=c1\cc2n(-c3ccc(Cl)cc3)c3ccccc3nc-2cc1Nc1ccc(Cl)cc1,Neisseria gonorrhoeae,microbial growth,ATCC49226,,MIC,0.94 µM
C[C@@H]1CC[C@@H]([C@@](O)(CNCc2ccccc2)COCc2ccccc2)[C@H](OCc2ccccc2)C1,MDA-MB-231,"cell growth or viability, MTT",,"10 µM, 72 h",inhibition,95.5%
CCc1c(C)c2ccc(OCC(=O)NN=Cc3ccc([N+](=O)[O-])cc3)cc2oc1=O,MDA-MB-231,"cell growth or viability, MTT",,1000 µg/mL,viability,13%
C[C@@H]1CC[C@@H]([C@](O)(CNCc2ccccc2)COCc2ccc(F)cc2)[C@H](OCc2ccc(F)cc2)C1,MDA-MB-231,"cell growth or viability, MTT",,"10 µM, 72 h",inhibition,93.8%
O=C(O)CO/N=c1\cc2n(-c3ccc(Cl)cc3)c3ccccc3nc-2cc1Nc1ccc(Cl)cc1,Neisseria gonorrhoeae,microbial growth,ATCC49226,,MIC,1.88 µM
Cc1c(Cc2ccccc2)c(=O)oc2c(C)c(OCC(=O)NN=Cc3ccco3)ccc12,MDA-MB-231,"cell growth or viability, MTT",,500 µg/mL,viability,1.17%
